Results on 2 compounds are retold here after ChEMBL document CHEMBL4350999, “Enhanced tumor retention of NTSR1-targeted agents by employing a hydrophilic cysteine cathepsin inhibitor” (Eur J Med Chem, 2019).

Structures are written as SMILES. Calls of active or inactive are those of the source. No cut-off for these calls is given here.

The target of series [1] is T1, Cathepsin B (Homo sapiens, UniProt P07858). In words: Inhibition of human liver cathepsin B assessed as pseudo Michaelis-Menten constant at 10 nM using varying levels of Z-Arg-Arg-AMC as substrate measured every 5 mins for 1 hr by fluorescence assay.
Series [2] can be described thus: Drug localization in endolysosomal compartment of human HT-29 cells assessed as decrease in co-localization efficiency at 5 uM incubated for 2 hrs and measured over 24 hrs using natEu labelled compound by lysotracker green staining based confocal microscopic analysis relative to control. The series is classed as ADME, subcellular. To be noted: ht-29, 5 µM. The procedure, abridged:
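HT-29 cells (1.25 × 10^5/well) loaded with natEu conjugate (5 μM), washed, then chased in fresh medium up to 24 h. Lysotracker Green (100 nM) applied 2 h before each read; cells fixed and imaged confocally at 405/488 nm. Per-cell mean fluorescence and Lysotracker co-localization quantified.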

The target in series [3] is T1, Cathepsin B. Kind of series: Binding affinity to cathepsin B in human HT-29 cells assessed as intracellular adduct formation at 0.74 MBq incubated for 4 hrs in presence of DOTA-beta-ala-[N-alpha-Me8, Dmt11, Tle12] NT6-13 using 177Lu labelled compound by SDS-PAGE analysis. More on the design: dose or concentration left out as unconfirmed. The series is classed as cell-based. The method in brief:
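HT-29 cells (1 × 10^6/well) incubated 4 h at 37 °C with 177Lu conjugate (20 μCi, 0.74 MBq) in 1 mL medium, with or without E-64 (10 μM) or NTSR1 peptide N1 (20 μM). Cells washed and refed; at set times cells pooled, RIPA-lysed with protease inhibitor. Lysates heated 85 °C 2 min, run on 16% tris-glycine SDS-PAGE, and phosphor autoradiography taken after 72 h exposure.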

A short description of series [4]: Drug uptake in heart of SCID mouse xenografted with human HT-29 cells pretreated for 1 hr with colchicine at 1 mg/kg, ip followed by 177Lu labelled compound at 0.37 MBq/mouse, iv measured at 24 hrs by gamma counter analysis. Type of series: ADME, organism-based. The following applies: in vivo. The procedure, abridged:
(§1)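 HT-29 flank xenografts in female SCID mice (5 × 10^6 cells in Matrigel, about 80 mm3). Colchicine 1 mg/kg was given i.p. before a tail-vein injection of 10 μCi (0.37 MBq) of purified 177Lu-conjugate. Tissues were taken at 24 h, weighed and gamma-counted as %ID/g; mean ± SD, n = 5.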
(In general: A xenograft is tissue or cells of one species grown in another, often human tumour cells in immunodeficient mice.)

Series [5] can be described thus: Drug uptake in pancreas of SCID mouse xenografted with human HT-29 cells pretreated for 1 hr with colchicine at 1 mg/kg, ip followed by 177Lu labelled compound at 0.37 MBq/mouse, iv measured at 24 hrs by gamma counter analysis. Type of series: ADME, organism-based. To be noted: in vivo. The procedure, abridged: as §1
The nature of series [6]: Drug uptake in muscle of SCID mouse xenografted with human HT-29 cells pretreated for 1 hr with colchicine at 1 mg/kg, ip followed by 177Lu labelled compound at 0.37 MBq/mouse, iv measured at 24 hrs by gamma counter analysis. Type of series: ADME, organism-based, Muscle tissue. To be noted: in vivo. The method in brief: as §1
Series [7] can be described thus: Drug uptake in SCID mouse xenografted with human HT-29 cells assessed as tumour retention pretreated for 1 hr with colchicine at 1 mg/kg, ip followed by 177Lu labelled compound at 0.37 MBq/mouse, iv measured at 24 hrs by gamma counter analysis. Type of series: ADME, organism-based. The following applies: in vivo. The procedure, abridged: (§2)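 Female SCID mice bearing s.c. flank HT-29 xenografts (5 × 10^6 cells in Matrigel, ~80 mm3). Given 10 μCi (0.37 MBq) 177Lu conjugate i.v. by tail vein; groups sacrificed at 4, 24, 72 h. Tissues weighed and gamma-counted as %ID/g, excretion as %ID; n = 5, mean ± SD. Blocking arms: colchicine 1 mg/kg i.p. beforehand, or D-lysine 40 mg/kg co-injected.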

A short description of series [8]: Drug uptake in blood of SCID mouse xenografted with human HT-29 cells using 177Lu labelled compound at 0.37 MBq/mouse, iv co-treated with D-lysine at 40 mg/kg measured at 24 hrs by gamma counter analysis. The series is classed as ADME, organism-based. The following applies: in vivo. The procedure, abridged: as §2
Series [9] can be described thus: Drug uptake in liver of SCID mouse xenografted with human HT-29 cells using 177Lu labelled compound at 0.37 MBq/mouse, iv co-treated with D-lysine at 40 mg/kg measured at 24 hrs by gamma counter analysis. The series is classed as ADME, organism-based. To be noted: in vivo. The method in brief:
(§3)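 Female SCID mice bore s.c. HT-29 xenografts (5 × 10^6 cells in Matrigel, about 80 mm3). D-lysine 40 mg/kg was co-injected i.v. with 10 μCi (0.37 MBq) of purified 177Lu-conjugate. Tissues were harvested at 24 h, weighed and gamma-counted, reported as %ID/g; mean ± SD, n = 5.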

The nature of series [10]: Drug uptake in pancreas of SCID mouse xenografted with human HT-29 cells using 177Lu labelled compound at 0.37 MBq/mouse, iv co-treated with D-lysine at 40 mg/kg measured at 24 hrs by gamma counter analysis. The series is classed as ADME, organism-based. The following applies: in vivo. The procedure, abridged: as §3
The nature of series [11]: Drug uptake in small intestine of SCID mouse xenografted with human HT-29 cells using 177Lu labelled compound at 0.37 MBq/mouse, iv co-treated with D-lysine at 40 mg/kg measured at 24 hrs by gamma counter analysis. The following applies: in vivo. Type of series: ADME, organism-based.
A short description of series [12]: Ratio of drug uptake in SCID mouse xenograted with human HT-29 cells assessed as tumour retention to drug uptake in lung of SCID mouse xenografted with human HT-29 cells cotreated with D-lysine at 40 mg/kg measured after 24 hrs using 177Lu labelled compound. Type of series: ADME, organism-based, Tumor/Lung. The following applies: in vivo.
The target of series [13] is T1, Cathepsin B. Kind of series: Binding affinity to human liver cathepsin B assessed as protein-conjugate adduct formation at 0.74 MBq incubated for 30 mins in presence of DOTA-beta-ala-[N-alpha-Me8, Dmt11, Tle12] NT6-13 using 177Lu labelled compound by SDS-PAGE analysis. The following applies: 0.74 M. The procedure, abridged:
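Purified human liver CatB or CatL (3 nM) in 50 mM sodium acetate/1 mM EDTA pH 5.0 incubated 30 min with 177Lu conjugate (500,000 cpm) in Tris/MgCl2/DTT buffer pH 5.5, alone or with E-64 (10 μM) or N1 (20 μM). Mixtures heated 85 °C 2 min, run on 16% tris-glycine gel at 110 V for 90 min, and read by phosphor autoradiography.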

Series [14] in a line: Drug retention in liver lysates of mouse xenografted with human HT-29 cells assessed as macromolecule associated radioactivity at 29.6 MBq measured after 72 hrs using 177Lu labelled compound by gamma counter analysis relative to control. Type of series: ADME, tissue-based. The following applies: in vivo. The method in brief:
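HT-29 xenograft mice given 800 μCi (29.6 MBq) 177Lu conjugate i.v. and killed at 72 h. Tumor, liver and kidney homogenized in RIPA with protease inhibitor and supernatants run on SDS-PAGE autoradiography. Other supernatant aliquots filtered through 10 kDa MWCO devices to give the % macromolecule-associated radioactivity; n = 3.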

For the compound `Cc1cc(O)cc(C)c1C[C@H](NC(=O)[C@@H]1CCCN1C(=O)[C@H](CCCNC(=N)N)NC(=O)[C@H](CCCNC(=N)N)N(C)C(=O)[C@@H]1CCCN1C(=O)[C@H](CCCCN)NC(=O)[C@@H](CO)NC(=O)[C@@H](CO)NC(=O)[C@@H](CO)NC(=O)[C@H](Cc1cn(CCNC(=O)[C@H](CCCNC(=N)N)NC(=O)[C@H](CC(C)C)NC(=O)CCC(=O)O)nn1)NC(=O)CN1CCN(CC(=O)O)CCN(CC(=O)O)CCN(CC(=O)O)CC1)C(=O)N[C@H](C(=O)N[C@@H](CC(C)C)C(=O)O)C(C)(C)C`, the K at Cathepsin B [1] was determined as 182 µM. Also, in series [2], the Drug uptake is on record as 20%.

On to `Cc1cc(O)cc(C)c1C[C@H](NC(=O)[C@@H]1CCCN1C(=O)[C@H](CCCNC(=N)N)NC(=O)[C@H](CCCNC(=N)N)N(C)C(=O)[C@@H]1CCCN1C(=O)[C@H](CCCCN)NC(=O)[C@@H](CO)NC(=O)[C@@H](CO)NC(=O)[C@@H](CO)NC(=O)[C@H](Cc1cn(CCNC(=O)[C@H](CCCNC(=N)N)NC(=O)[C@H](CC(C)C)NC(=O)C2OC2C(=O)O)nn1)NC(=O)CN1CCN(CC(=O)O)CCN(CC(=O)O)CCN(CC(=O)O)CC1)C(=O)N[C@H](C(=O)N[C@@H](CC(C)C)C(=O)O)C(C)(C)C` (some centres undefined), for which the outcome on Cathepsin B [3] was inactive. Moreover, the Drug uptake worked out at 0.2 % ID/g in series [4]; 0.7 % ID/g in series [5]; 0.06 % ID/g in series [6]; 1.7 % ID/g in series [7]; 0.02 % ID/g in [8]; 0.65 % ID/g in series [9]. Moreover, the Drug uptake was 0.14 % ID/g in series [10], 1.47 % ID/g in series [11] and 80% in [14]. For the same compound, in series [12], the Ratio came out at 15. At Cathepsin B [13], the result was Active.
